One may read the IC50 as the concentration needed to halve the response being measured. A word on the Ki: it is a measure of affinity in units of concentration, obtained from inhibition or displacement. Read a high Ki as weaker binding. A word on the bioavailability: it is the share of a dose that reaches the circulation, judged against a reference dose that is usually intravenous.

Data on 49 molecules can be found in ChEMBL document CHEMBL1147577, “Design, synthesis, and SAR of anthranilamide-based factor Xa inhibitors incorporating substituted biphenyl P4 motifs” (Bioorg Med Chem Lett, 2004).

Data set [1] deals with T1, Coagulation factor X (Homo sapiens, UniProt P00742). Put plainly: Inhibitory concentration against coagulation factor Xa.
The target of data set [2] is T1, Coagulation factor X. Put plainly: Inhibition of Coagulation factor X.
Data set [3] addresses T1, Coagulation factor X. Put plainly: Concentration required to double the lag time of maximum thrombin generation in human plasma-based thrombin generation assay. In kind it is functional, cell-free. In outline:
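Human plasma treated with reptilase, mixed with inhibitor serially diluted from DMSO stock, then chromogenic substrate H-b-Ala-Gly-Arg-p-nitroanilide and CaCl2. Thrombin generation started with 640 pmol/L recombinant tissue factor. Absorbance at 405 nm followed at 37 °C for 22 min. Reported as 2XTG, the inhibitor concentration that doubles the time to maximum thrombin generation.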

Data set [4] can be described thus: Oral bioavailability in rat. In kind it is ADME, organism-based. The settings on record: in vivo. In outline:
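Sprague–Dawley rats given 6 mg/kg orally, with oral bioavailability calculated.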

The target of data set [5] is Vitamin K-dependent protein C (Homo sapiens, UniProt P04070). Put plainly: Inhibitory activity against activated protein C was determined.
For a further data set, the target named is Kallikrein-1 (Homo sapiens, UniProt P06870). Put plainly: Inhibitory activity against kallikrein was determined.
Data set [6] concerns the target Tissue-type plasminogen activator (Homo sapiens, UniProt P00750). Put plainly: Inhibitory activity against tissue type plasminogen activator was determined.
The target in another data set is Serine protease 1 (Homo sapiens, UniProt P07477). Put plainly: Inhibitory concentration against trypsin was determined.
The target of data set [7] is Plasminogen (Homo sapiens) (UniProt P00747). Put plainly: Inhibitory activity against plasmin was determined.

Bounds are passed on as bounds.

T1 sequence (P00742 41-179 limits assumed): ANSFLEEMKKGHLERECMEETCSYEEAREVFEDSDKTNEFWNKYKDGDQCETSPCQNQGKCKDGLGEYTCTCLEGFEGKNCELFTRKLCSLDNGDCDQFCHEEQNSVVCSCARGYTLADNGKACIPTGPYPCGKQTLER
T1 sequence (P00742 235-488 limits assumed): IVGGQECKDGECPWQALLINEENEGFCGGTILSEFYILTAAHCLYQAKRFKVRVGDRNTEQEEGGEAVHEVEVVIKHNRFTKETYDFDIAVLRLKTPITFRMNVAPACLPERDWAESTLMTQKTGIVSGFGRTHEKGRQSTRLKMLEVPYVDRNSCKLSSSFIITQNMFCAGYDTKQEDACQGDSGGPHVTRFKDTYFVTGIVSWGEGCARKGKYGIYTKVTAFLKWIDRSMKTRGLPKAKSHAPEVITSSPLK
Sequence of Kallikrein-1 (P06870 whole entry): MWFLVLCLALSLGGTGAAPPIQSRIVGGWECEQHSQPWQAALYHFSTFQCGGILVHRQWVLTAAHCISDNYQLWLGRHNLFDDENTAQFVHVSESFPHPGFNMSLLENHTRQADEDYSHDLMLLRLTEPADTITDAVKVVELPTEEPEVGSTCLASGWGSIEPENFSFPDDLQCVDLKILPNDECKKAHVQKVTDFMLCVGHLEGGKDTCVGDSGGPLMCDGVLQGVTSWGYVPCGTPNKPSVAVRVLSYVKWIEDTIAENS
Sequence of Plasminogen (Homo sapiens) (P00747 whole entry, looked up): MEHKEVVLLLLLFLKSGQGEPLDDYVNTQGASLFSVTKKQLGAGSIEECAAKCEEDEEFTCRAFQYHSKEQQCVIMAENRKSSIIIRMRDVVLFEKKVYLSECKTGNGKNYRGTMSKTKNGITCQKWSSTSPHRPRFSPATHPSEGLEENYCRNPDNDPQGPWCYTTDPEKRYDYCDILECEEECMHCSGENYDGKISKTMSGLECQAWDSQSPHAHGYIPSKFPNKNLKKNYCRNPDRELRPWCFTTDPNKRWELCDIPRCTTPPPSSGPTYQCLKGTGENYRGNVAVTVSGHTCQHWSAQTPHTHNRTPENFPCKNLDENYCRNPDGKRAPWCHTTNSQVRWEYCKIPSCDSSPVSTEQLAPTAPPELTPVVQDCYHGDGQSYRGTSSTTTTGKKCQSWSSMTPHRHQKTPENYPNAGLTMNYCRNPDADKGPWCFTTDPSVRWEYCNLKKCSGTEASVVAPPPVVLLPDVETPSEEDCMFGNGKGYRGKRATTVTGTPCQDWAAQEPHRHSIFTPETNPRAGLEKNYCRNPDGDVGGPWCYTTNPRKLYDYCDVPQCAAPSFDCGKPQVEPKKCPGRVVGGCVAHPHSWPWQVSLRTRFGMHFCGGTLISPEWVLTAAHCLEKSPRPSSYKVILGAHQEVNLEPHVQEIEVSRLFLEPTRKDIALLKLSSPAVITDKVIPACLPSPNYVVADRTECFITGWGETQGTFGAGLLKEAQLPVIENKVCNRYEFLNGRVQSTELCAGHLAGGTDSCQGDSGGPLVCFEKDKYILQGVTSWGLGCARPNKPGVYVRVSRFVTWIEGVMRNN
Sequence of Vitamin K-dependent protein C (P04070 43-197 limits assumed): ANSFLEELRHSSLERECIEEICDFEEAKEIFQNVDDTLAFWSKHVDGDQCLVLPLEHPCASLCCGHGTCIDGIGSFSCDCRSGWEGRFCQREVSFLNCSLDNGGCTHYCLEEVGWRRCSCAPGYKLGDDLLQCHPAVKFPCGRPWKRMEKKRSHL
Sequence of Vitamin K-dependent protein C (P04070 212-461 limits assumed): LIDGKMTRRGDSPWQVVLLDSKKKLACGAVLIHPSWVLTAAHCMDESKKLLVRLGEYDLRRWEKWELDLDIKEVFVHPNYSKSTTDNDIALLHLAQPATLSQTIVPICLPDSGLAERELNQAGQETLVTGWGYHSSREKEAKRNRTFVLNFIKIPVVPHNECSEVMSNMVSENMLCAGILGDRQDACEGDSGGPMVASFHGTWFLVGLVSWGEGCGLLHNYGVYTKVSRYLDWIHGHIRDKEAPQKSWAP
Sequence of Serine protease 1 (P07477 whole entry): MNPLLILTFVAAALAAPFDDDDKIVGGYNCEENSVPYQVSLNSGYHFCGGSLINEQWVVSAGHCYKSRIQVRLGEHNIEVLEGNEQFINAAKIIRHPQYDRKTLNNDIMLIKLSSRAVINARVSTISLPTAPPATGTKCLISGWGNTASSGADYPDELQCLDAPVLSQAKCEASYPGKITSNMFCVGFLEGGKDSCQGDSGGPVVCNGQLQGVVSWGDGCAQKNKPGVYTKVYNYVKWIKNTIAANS
Sequence of Tissue-type plasminogen activator (P00750 whole entry): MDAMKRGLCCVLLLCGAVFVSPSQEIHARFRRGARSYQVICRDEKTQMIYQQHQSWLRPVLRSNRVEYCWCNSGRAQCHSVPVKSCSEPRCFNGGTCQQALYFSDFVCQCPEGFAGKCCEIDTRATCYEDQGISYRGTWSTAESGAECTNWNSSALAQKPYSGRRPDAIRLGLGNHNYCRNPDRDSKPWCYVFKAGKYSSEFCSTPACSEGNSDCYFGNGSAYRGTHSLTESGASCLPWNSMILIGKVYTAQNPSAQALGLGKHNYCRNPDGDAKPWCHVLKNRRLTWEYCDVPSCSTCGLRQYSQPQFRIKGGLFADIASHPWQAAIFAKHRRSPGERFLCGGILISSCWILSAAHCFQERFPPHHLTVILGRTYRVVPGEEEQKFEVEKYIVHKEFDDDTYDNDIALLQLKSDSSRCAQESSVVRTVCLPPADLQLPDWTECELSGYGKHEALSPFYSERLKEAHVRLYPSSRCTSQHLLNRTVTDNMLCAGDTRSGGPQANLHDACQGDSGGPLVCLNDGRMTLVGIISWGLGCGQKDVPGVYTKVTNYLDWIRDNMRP

As to `O=C(Nc1ccc(Cl)cc1C(=O)Nc1ccc(Cl)cn1)c1ccc(-c2ccccc2N2CCC(C(=O)O)CC2)cc1`, inhibition against Coagulation factor X [1] was half-maximal at 0.4 nM (IC50). The molecule further showed an inhibitory constant (Ki) on Coagulation factor X [2] of 0.012 nM. At Coagulation factor X [3], this molecule yielded an Activity of over 5 µM.
`N=C(N)c1ccc(-c2ccc(C(=O)Nc3ccc(Cl)cc3C(=O)Nc3ccc(Cl)cn3)cc2)cc1` registered a concentration for half-maximal inhibition (IC50) against Coagulation factor X [1] of 66 nM.
Molecule `CN(C)C(=N)c1ccccc1-c1ccc(C(=O)Nc2ccc(Cl)cc2C(=O)Nc2ccc(Cl)cn2)cc1` showed an IC50 at Coagulation factor X [1] of 0.2 nM. At Coagulation factor X [2], this molecule showed a Ki of 0.1 nM. This molecule came in with an Activity at Coagulation factor X [3] of 1.4 µM.
Take `O=C(Nc1ccc(Cl)cc1C(=O)Nc1ccc(Cl)cn1)c1ccc(-c2ccccc2N2CCCCC2)cc1`: at Coagulation factor X [1], the half-maximal inhibitory concentration (IC50) turned out to be 2.8 nM.
Same read-out and setting: next, `CN1CCN(c2cccc(-c3ccc(C(=O)Nc4ccc(Cl)cc4C(=O)Nc4ccc(Cl)cn4)cc3)c2)CC1`: 23 nM.
Still for that read-out and setting: next, `O=C(Nc1ccc(Cl)cc1C(=O)Nc1ccc(Cl)cn1)c1ccc(-c2cccc(N3CCC(O)CC3)c2)cc1`: 7 nM; `CC(=O)Nc1ccc(NC(=O)c2ccc(-c3ccccc3S(N)(=O)=O)cc2)c(C(=O)Nc2ccc(Br)cn2)c1`: 370 nM.
In turn, `CN1CCN(c2ccccc2-c2ccc(C(=O)Nc3ccc(Cl)cc3C(=O)Nc3ccc(Cl)cn3)cc2)CC1` came in with an IC50 against Coagulation factor X [1] of 3.5 nM. Also, at Coagulation factor X [2], the inhibition constant (Ki) was 0.9 nM. The Activity on Coagulation factor X [3] is over 5 µM.
`CN1CCCN(c2ccccc2-c2ccc(C(=O)Nc3ccc(Cl)cc3C(=O)Nc3ccc(Cl)cn3)cc2)CC1` showed an IC50 at Coagulation factor X [1] of 3.1 nM. For the same molecule, on Coagulation factor X [2], the inhibition constant Ki worked out at 0.8 nM. Besides, the Activity at Coagulation factor X [3] is over 5 µM.
At Coagulation factor X [1], `CNc1ccccc1-c1ccc(C(=O)Nc2ccc(Cl)cc2C(=O)Nc2ccc(Cl)cn2)cc1` returned an IC50 of 4.1 nM.
The molecule `Nc1ccccc1-c1ccc(C(=O)Nc2ccc(Cl)cc2C(=O)Nc2ccc(Cl)cn2)cc1` came in with an inhibitory constant (Ki) at Coagulation factor X [2] of 0.2 nM. At Coagulation factor X [3], the Activity was over 5 µM.
The molecule `CC(N)=NCc1ccccc1-c1ccc(C(=O)Nc2ccc(Cl)cc2C(=O)Nc2ccc(Cl)cn2)cc1` yielded a bioavailability in [4] of under 1%. For the same molecule, the concentration for half-maximal inhibition (IC50) at Coagulation factor X [1] amounted to 0.7 nM. Also, affinity on Coagulation factor X [2] was put at a Ki of 0.1 nM.
As for `CN1CCCN(c2cccc(-c3ccc(C(=O)Nc4ccc(Cl)cc4C(=O)Nc4ccc(Cl)cn4)cc3)c2)CC1`, the IC50 against Coagulation factor X [1] was determined as 22 nM.
Molecule `NS(=O)(=O)c1ccccc1-c1ccc(C(=O)Nc2ccccc2C(=O)Nc2ccc(Cl)cn2)cc1` registered a half-inhibitory concentration (IC50) on Coagulation factor X [1] of 6.7 nM. The molecule further yielded an Activity on Coagulation factor X [3] of over 5 µM.
Regarding `CN(C)C(=N)c1cccc(-c2ccc(C(=O)Nc3ccc(Cl)cc3C(=O)Nc3ccc(Cl)cn3)cc2)c1`, the midpoint of inhibition on Coagulation factor X [1], the IC50, lay at 2 nM. Besides, at Coagulation factor X [2], the Ki came to 1 nM. Moreover, the Activity on Coagulation factor X [3] is over 5 µM.
Molecule `O=C(Nc1ccc(Cl)cc1C(=O)Nc1ccc(Cl)cn1)c1ccc(-c2ccccc2N2CCOCC2)cc1` gave an IC50 against Coagulation factor X [1] of 4.1 nM.
As for `O=C(Nc1ccc(Cl)cc1C(=O)Nc1ccc(Cl)cn1)c1ccc(-c2ccccc2N2CCCNCC2)cc1`, on Coagulation factor X [1], inhibition was half-maximal at 5.6 nM (IC50). The inhibition constant Ki on Coagulation factor X [2] worked out at 1.8 nM. On Coagulation factor X [3], this molecule gave an Activity of over 5 µM.
As for `CN(C)C(=N)c1ccc(-c2ccc(C(=O)Nc3ccc(Cl)cc3C(=O)Nc3ccc(Cl)cn3)cc2)cc1`, the IC50 on Coagulation factor X [1] is 60 nM.
Take `O=C(Nc1ccc(Cl)cc1C(=O)Nc1ccc(Cl)cn1)c1ccc(-c2cccc(N3CCOCC3)c2)cc1`: the 50% inhibitory concentration (IC50) on Coagulation factor X [1] came out at 74 nM.
Still for that read-out and setting: in the case of `O=C(Nc1ccc(Cl)cc1C(=O)Nc1ccc(Cl)cn1)c1ccc(-c2cccc(N3CCCCC3)c2)cc1` it was 16 nM.
The molecule `NS(=O)(=O)c1ccccc1-c1ccc(C(=O)Nc2ccncc2C(=O)Nc2ccc(Cl)cn2)cc1` displayed an IC50 against Coagulation factor X [1] of 18 nM. In addition, on Coagulation factor X [3], the Activity is 2.2 µM.
The molecule `NS(=O)(=O)c1ccccc1-c1ccc(C(=O)Nc2ccc(-n3ccnc3)cc2C(=O)Nc2ccc(Br)cn2)cc1` displayed an IC50 against Coagulation factor X [1] of 128 nM.
In data set [4], `N=C(N)NCc1cccc(-c2ccc(C(=O)Nc3ccc(Cl)cc3C(=O)Nc3ccc(Cl)cn3)cc2)c1` had a bioavailability of under 1%. Besides, at Coagulation factor X [1], half-maximal inhibition (IC50) required 9.5 nM. The same molecule showed an Activity on Coagulation factor X [3] of over 5 µM.
With `Nc1cccc(-c2ccc(C(=O)Nc3ccc(Cl)cc3C(=O)Nc3ccc(Cl)cn3)cc2)c1`, the IC50 against Coagulation factor X [1] came out at 1.9 nM.
Consider `CC(=N)NCc1cccc(-c2ccc(C(=O)Nc3ccc(Cl)cc3C(=O)Nc3ccc(Cl)cn3)cc2)c1`, for which, on Coagulation factor X [1], the IC50 is 4.4 nM. In addition, the affinity on Coagulation factor X [2] corresponds to a Ki of 1.8 nM. This molecule registered an Activity on Coagulation factor X [3] of over 5 µM.
Take `CN1CCN(c2ccc(NC(=O)c3ccc(-c4ccccc4S(N)(=O)=O)cc3)c(C(=O)Nc3ccc(Br)cn3)c2)CC1`: at Coagulation factor X [1], the IC50 worked out at 1550 nM.
For the molecule `N=C(N)NCc1ccccc1-c1ccc(C(=O)Nc2ccc(Cl)cc2C(=O)Nc2ccc(Cl)cn2)cc1`, the Activity on Coagulation factor X [3] is over 5 µM.
`NS(=O)(=O)c1ccccc1-c1ccc(C(=O)Nc2ccccc2C(=O)Nc2ccc(Br)cn2)cc1`: the half-inhibitory concentration (IC50) was over 10000 nM in [5]; 3.4 nM on Coagulation factor X [1]; 2100 nM against Kallikrein-1; over 10000 nM in [6]; over 10000 nM on Serine protease 1; over 10000 nM in data set [7]. This molecule yielded an Activity at Coagulation factor X [3] of over 5 µM.
With `NC(N)=NCc1ccccc1-c1ccc(C(=O)Nc2ccc(Cl)cc2C(=O)Nc2ccc(Cl)cn2)cc1`, the bioavailability in [4] was under 1%. This molecule had an IC50 on Coagulation factor X [1] of 1.2 nM. The molecule also registered an inhibition constant Ki at Coagulation factor X [2] of 0.3 nM.
On Coagulation factor X [1], `O=C(Nc1ccc(Cl)cc1C(=O)Nc1ccc(Cl)cn1)c1ccc(-c2ccccc2N2CCNCC2)cc1` came in with a 50% inhibitory concentration (IC50) of 4.1 nM. For the same molecule, affinity at Coagulation factor X [2] was put at a Ki of 1 nM. On Coagulation factor X [3], this molecule returned an Activity of over 5 µM.
`NS(=O)(=O)c1ccccc1-c1ccc(C(=O)Nc2ncccc2C(=O)Nc2ccc(Cl)cn2)cc1`: 48 nM corresponded to half-maximal inhibition at Coagulation factor X [1] (IC50). On Coagulation factor X [3], this molecule gave an Activity of over 5 µM.
On Coagulation factor X [1], `NS(=O)(=O)c1ccccc1-c1ccc(C(=O)NCCC(=O)Nc2ccc(Br)cn2)cc1` returned a half-inhibitory concentration (IC50) of 12 nM.
On Coagulation factor X [1], `Nc1ccc(NC(=O)c2ccc(-c3ccccc3S(N)(=O)=O)cc2)c(C(=O)Nc2ccc(Br)cn2)c1` gave a half-inhibitory concentration (IC50) of 4.6 nM. On Coagulation factor X [3], this molecule had an Activity of 2.8 µM.
`NCc1ccccc1-c1ccc(C(=O)Nc2ccccc2C(=O)Nc2ccc(Cl)cn2)cc1` had a half-inhibitory concentration (IC50) on Coagulation factor X [1] of 67 nM.
Still for that read-out and setting: next, `O=C(Nc1ccc(Cl)cc1C(=O)Nc1ccc(Cl)cn1)c1ccc(-c2ccccc2N2CCCC2)cc1`: 2.8 nM.
Consider `NS(=O)(=O)c1ccccc1-c1ccc(C(=O)Nc2cnccc2C(=O)Nc2ccc(Cl)cn2)cc1`, for which, on Coagulation factor X [1], the half-maximal inhibitory concentration (IC50) worked out at 23 nM. For the same molecule, the Activity on Coagulation factor X [3] turned out to be 4.9 µM.
On the same counts, the results for `NS(=O)(=O)c1ccccc1-c1ccc(C(=O)Nc2cccnc2C(=O)Nc2ccc(Cl)cn2)cc1` are 26 nM and over 5 µM.
For `O=C(Nc1ccc(Cl)cc1C(=O)Nc1ccc(Cl)cn1)c1ccc(-c2cccc(N3CCCNCC3)c2)cc1`, 32 nM corresponded to half-maximal inhibition against Coagulation factor X [1] (IC50).
For the molecule `Nc1ccc(NC(=O)c2ccc(-c3ccccc3S(N)(=O)=O)cc2)c(C(=O)Nc2ccc(Cl)cn2)c1`, on Coagulation factor X [1], the IC50 amounted to 6.7 nM. The molecule further showed an Activity on Coagulation factor X [3] of 3 µM.
`CN(C)c1ccccc1-c1ccc(C(=O)Nc2ccc(Cl)cc2C(=O)Nc2ccc(Cl)cn2)cc1` yielded a bioavailability in data set [4] of 100%. In addition, at Coagulation factor X [1], the IC50 stood at 0.9 nM. On Coagulation factor X [2], this molecule had a Ki of 0.1 nM. Further, the Activity on Coagulation factor X [3] is over 5 µM.
Turning to `Nc1ccc(C(=O)Nc2ccc(Br)cn2)c(NC(=O)c2ccc(-c3ccccc3S(N)(=O)=O)cc2)c1`, half-maximal inhibition at Coagulation factor X [1] (IC50) was put at 6.2 nM. This molecule also had an Activity on Coagulation factor X [3] of over 5 µM.
For the molecule `O=C(Nc1ccc(Cl)cc1C(=O)Nc1ccc(Cl)cn1)c1ccc(-c2cccc(N3CCCC3)c2)cc1`, the half-inhibitory concentration (IC50) on Coagulation factor X [1] came to 5.3 nM.
On the same count and under the same terms, next, `O=C(Nc1ccc(Cl)cc1C(=O)Nc1ccc(Cl)cn1)c1ccc(-c2cccc(N3CCNCC3)c2)cc1`: 39 nM.
As for `N=C(N)c1cccc(-c2ccc(C(=O)Nc3ccc(Cl)cc3C(=O)Nc3ccc(Cl)cn3)cc2)c1`, the bioavailability in data set [4] was under 1%. The same molecule came in with an IC50 against Coagulation factor X [1] of 1.6 nM. At Coagulation factor X [2], the affinity corresponds to a Ki of 0.7 nM. At Coagulation factor X [3], this molecule registered an Activity of over 5 µM.
In the case of `O=C(Nc1ccc(Cl)cc1C(=O)Nc1ccc(Cl)cn1)c1ccc(-c2cccc(N3CCC(C(=O)O)CC3)c2)cc1`, the half-inhibitory concentration (IC50) against Coagulation factor X [1] is 1.8 nM.
Take `CC(=N)NCc1ccccc1-c1ccc(C(=O)Nc2ccc(Cl)cc2C(=O)Nc2ccc(Cl)cn2)cc1`: on Coagulation factor X [3], the Activity is over 5 µM.
`O=C(Nc1ccc(Cl)cc1C(=O)Nc1ccc(Cl)cn1)c1ccc(-c2ccccc2N2CCC(O)CC2)cc1` had a bioavailability in data set [4] of 32%. Besides, at Coagulation factor X [1], the half-maximal inhibitory concentration (IC50) stood at 1 nM. The Ki on Coagulation factor X [2] was 0.2 nM. At Coagulation factor X [3], this molecule showed an Activity of over 5 µM.
On to `CN(C)c1cccc(-c2ccc(C(=O)Nc3ccc(Cl)cc3C(=O)Nc3ccc(Cl)cn3)cc2)c1`, for which it took 3.5 nM to reach half-maximal inhibition on Coagulation factor X [1] (IC50).
For `CNc1cccc(-c2ccc(C(=O)Nc3ccc(Cl)cc3C(=O)Nc3ccc(Cl)cn3)cc2)c1`, the midpoint of inhibition at Coagulation factor X [1], the IC50, lay at 2.3 nM.
